Data published in ChEMBL document CHEMBL1649343, “Pulicatins A-E, neuroactive thiazoline metabolites from cone snail-associated bacteria” (J Nat Prod, 2010).
The source made the active and inactive calls. No cut-off for these calls is given here.

How the values were obtained:
[1] = biological target: Histamine H1 receptor (Homo sapiens) (UniProt P35367); experiment: Binding affinity to human histamine H1 receptor by radioligand displacement assay
[2] = biological target: 5-hydroxytryptamine receptor 2B (Mus musculus) (UniProt Q02152); experiment: Increase of 5HT2B receptor-mediated KCL-induced intracellular calcium influx in mouse DRG neurons at 20 ug/ml; format: functional, cell-based
Procedure, shortened: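 Dorsal root ganglia cells from the cervical and lumbar regions of mice were loaded with Fura-2 AM and imaged individually by fluorescence microscopy at 20 to 25 °C. After baseline, cells were given 25 mM KCl and washed. After return to baseline, compound was applied at 20 µg/mL, then replaced with 25 mM KCl while intracellular Ca2+ was monitored.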

[3] = biological target: Kappa-type opioid receptor (Homo sapiens) (UniProt P41145); experiment: Binding affinity to human kappa opioid receptor by radioligand displacement assay
[4] = biological target: 5-hydroxytryptamine receptor 5A (Homo sapiens) (UniProt P47898); experiment: Binding affinity to human 5HT5A receptor at 10 uM by radioligand displacement assay
Procedure, shortened: (§1)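 Primary screen run by the PDSP/NIMH across a 46-target panel. Each compound was tested at a final concentration of 10 µM by radioligand displacement, and initial hits were obtained from this screen.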

[5] = biological target: T1, 5-hydroxytryptamine receptor 1A (Homo sapiens) (UniProt P08908); experiment: Binding affinity to human 5HT1A receptor at 10 uM by radioligand displacement assay; procedure, shortened: as §1
T1 sequence (whole entry): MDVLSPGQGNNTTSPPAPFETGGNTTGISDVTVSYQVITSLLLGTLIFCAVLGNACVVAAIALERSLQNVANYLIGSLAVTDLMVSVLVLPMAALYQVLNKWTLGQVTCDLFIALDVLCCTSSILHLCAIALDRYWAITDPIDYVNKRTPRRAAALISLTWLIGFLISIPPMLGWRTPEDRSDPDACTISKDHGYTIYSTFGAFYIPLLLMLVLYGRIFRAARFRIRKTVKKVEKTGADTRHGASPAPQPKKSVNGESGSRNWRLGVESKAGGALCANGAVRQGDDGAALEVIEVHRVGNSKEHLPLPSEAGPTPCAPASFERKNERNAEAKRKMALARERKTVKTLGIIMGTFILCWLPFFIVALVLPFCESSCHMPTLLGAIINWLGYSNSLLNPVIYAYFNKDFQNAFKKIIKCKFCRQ

[6] = biological target: 5-hydroxytryptamine receptor 2A (Homo sapiens) (UniProt P28223); experiment: Binding affinity to human 5HT2A receptor at 10 uM by radioligand displacement assay; procedure, shortened: as §1
Homo sapiens [7] = species on record: Homo sapiens; experiment: Selectivity ratio of Ki for human 5HT2C receptor to Ki for human 5HT2B receptor
[8] = biological target: 5-hydroxytryptamine receptor 1B (Homo sapiens) (UniProt P28222); experiment: Binding affinity to human 5HT1B receptor at 10 uM by radioligand displacement assay; procedure, shortened: as §1
[9] = biological target: T2, 5-hydroxytryptamine receptor 3A (Homo sapiens) (UniProt P46098); experiment: Binding affinity to human 5HT3 receptor at 10 uM by radioligand displacement assay; procedure, shortened: as §1
T2 sequence (whole entry): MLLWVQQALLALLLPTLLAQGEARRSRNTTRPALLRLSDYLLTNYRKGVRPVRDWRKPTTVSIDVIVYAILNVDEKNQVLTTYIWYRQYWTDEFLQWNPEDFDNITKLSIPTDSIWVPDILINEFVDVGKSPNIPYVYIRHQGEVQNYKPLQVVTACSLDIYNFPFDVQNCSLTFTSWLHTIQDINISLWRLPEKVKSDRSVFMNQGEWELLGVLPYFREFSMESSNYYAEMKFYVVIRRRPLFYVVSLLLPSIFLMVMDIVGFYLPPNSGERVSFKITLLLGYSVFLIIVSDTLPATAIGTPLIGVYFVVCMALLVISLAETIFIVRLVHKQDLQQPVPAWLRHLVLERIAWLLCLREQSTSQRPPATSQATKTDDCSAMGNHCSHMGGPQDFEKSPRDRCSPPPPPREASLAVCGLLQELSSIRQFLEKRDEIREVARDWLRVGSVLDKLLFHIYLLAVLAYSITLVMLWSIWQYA

[10] = biological target: 5-hydroxytryptamine receptor 6 (Homo sapiens) (UniProt P50406); experiment: Binding affinity to human 5HT6 receptor at 10 uM by radioligand displacement assay; procedure, shortened: as §1
[11] = biological target: 5-hydroxytryptamine receptor 1D (Homo sapiens) (UniProt P28221); experiment: Binding affinity to human 5HT1D receptor at 10 uM by radioligand displacement assay; procedure, shortened: as §1
Homo sapiens [12] = species on record: Homo sapiens; experiment: Selectivity ratio of Ki for human 5HT4 receptor to Ki for human 5HT2B receptor
[13] = biological target: T3, 5-hydroxytryptamine receptor 2C (Homo sapiens) (UniProt P28335); experiment: Binding affinity to human 5HT2C receptor at 10 uM by radioligand displacement assay; procedure, shortened: as §1
T3 sequence (whole entry): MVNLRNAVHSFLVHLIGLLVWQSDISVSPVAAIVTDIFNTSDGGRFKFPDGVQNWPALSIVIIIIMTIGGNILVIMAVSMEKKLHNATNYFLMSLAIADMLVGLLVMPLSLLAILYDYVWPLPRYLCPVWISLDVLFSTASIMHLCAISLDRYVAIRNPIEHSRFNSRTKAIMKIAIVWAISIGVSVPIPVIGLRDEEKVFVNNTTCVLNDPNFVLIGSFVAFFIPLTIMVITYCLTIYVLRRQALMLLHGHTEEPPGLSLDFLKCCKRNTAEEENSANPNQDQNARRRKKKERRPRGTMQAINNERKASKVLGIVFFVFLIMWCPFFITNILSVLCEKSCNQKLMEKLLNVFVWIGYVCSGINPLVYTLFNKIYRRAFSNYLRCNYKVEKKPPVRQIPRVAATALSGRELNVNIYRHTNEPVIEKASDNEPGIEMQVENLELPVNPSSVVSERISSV

Homo sapiens [14] = species on record: Homo sapiens; experiment: Selectivity ratio of Ki for human 5HT6 receptor to Ki for human 5HT2B receptor
[15] = biological target: 5-hydroxytryptamine receptor 7 (Homo sapiens) (UniProt P34969); experiment: Binding affinity to human 5HT7 receptor at 10 uM by radioligand displacement assay; procedure, shortened: as §1
[16] = biological target: 5-hydroxytryptamine receptor 4 (Homo sapiens) (UniProt Q13639); experiment: Binding affinity to human 5HT4 receptor at 10 uM by radioligand displacement assay; procedure, shortened: as §1
Homo sapiens [17] = species on record: Homo sapiens; experiment: Selectivity ratio of Ki for human 5HT1D receptor to Ki for human 5HT2B receptor
Homo sapiens [18] = species on record: Homo sapiens; experiment: Selectivity ratio of Ki for human 5HT7 receptor to Ki for human 5HT2B receptor
Homo sapiens [19] = species on record: Homo sapiens; experiment: Selectivity ratio of Ki for human 5HT1A receptor to Ki for human 5HT2B receptor
Homo sapiens [20] = species on record: Homo sapiens; experiment: Selectivity ratio of Ki for human 5HT5A receptor to Ki for human 5HT2B receptor
Homo sapiens [21] = species on record: Homo sapiens; experiment: Selectivity ratio of Ki for human 5HT3 receptor to Ki for human 5HT2B receptor
[22] = biological target: 5-hydroxytryptamine receptor 1E (Homo sapiens) (UniProt P28566); experiment: Binding affinity to human 5HT1E receptor at 10 uM by radioligand displacement assay; procedure, shortened: as §1
Homo sapiens [23] = species on record: Homo sapiens; experiment: Selectivity ratio of Ki for human 5HT2A receptor to Ki for human 5HT2B receptor
Homo sapiens [24] = species on record: Homo sapiens; experiment: Selectivity ratio of Ki for human 5HT1E receptor to Ki for human 5HT2B receptor
Homo sapiens [25] = species on record: Homo sapiens; experiment: Selectivity ratio of Ki for human 5HT1B receptor to Ki for human 5HT2B receptor

Sequence of 5-hydroxytryptamine receptor 2B (Mus musculus) (Q02152 whole entry): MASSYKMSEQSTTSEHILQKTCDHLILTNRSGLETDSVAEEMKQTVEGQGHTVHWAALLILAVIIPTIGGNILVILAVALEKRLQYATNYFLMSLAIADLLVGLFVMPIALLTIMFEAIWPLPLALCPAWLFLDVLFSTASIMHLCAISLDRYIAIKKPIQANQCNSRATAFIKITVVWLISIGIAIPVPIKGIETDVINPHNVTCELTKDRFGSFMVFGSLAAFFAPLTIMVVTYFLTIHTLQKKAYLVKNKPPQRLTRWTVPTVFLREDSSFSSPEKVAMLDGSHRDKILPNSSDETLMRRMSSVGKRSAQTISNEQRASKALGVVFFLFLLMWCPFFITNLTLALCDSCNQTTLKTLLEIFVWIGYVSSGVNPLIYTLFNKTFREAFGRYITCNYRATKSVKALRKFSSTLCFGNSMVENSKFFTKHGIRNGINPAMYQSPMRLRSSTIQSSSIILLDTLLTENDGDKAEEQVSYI
Sequence of Histamine H1 receptor (Homo sapiens) (P35367 whole entry): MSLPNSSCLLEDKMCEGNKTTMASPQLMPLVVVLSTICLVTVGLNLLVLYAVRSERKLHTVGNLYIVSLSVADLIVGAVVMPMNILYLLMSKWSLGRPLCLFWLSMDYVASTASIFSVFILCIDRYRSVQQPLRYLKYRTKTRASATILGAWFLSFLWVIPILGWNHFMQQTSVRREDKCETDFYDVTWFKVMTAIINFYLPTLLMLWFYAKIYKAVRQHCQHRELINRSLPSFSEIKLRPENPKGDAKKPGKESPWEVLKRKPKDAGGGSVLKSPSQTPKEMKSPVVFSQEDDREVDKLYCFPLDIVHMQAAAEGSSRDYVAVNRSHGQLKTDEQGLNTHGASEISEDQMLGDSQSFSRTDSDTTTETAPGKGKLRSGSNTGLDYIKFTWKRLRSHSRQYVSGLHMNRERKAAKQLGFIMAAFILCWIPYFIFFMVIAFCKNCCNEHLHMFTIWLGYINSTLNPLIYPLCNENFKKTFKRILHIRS
Sequence of 5-hydroxytryptamine receptor 1D (Homo sapiens) (P28221 whole entry): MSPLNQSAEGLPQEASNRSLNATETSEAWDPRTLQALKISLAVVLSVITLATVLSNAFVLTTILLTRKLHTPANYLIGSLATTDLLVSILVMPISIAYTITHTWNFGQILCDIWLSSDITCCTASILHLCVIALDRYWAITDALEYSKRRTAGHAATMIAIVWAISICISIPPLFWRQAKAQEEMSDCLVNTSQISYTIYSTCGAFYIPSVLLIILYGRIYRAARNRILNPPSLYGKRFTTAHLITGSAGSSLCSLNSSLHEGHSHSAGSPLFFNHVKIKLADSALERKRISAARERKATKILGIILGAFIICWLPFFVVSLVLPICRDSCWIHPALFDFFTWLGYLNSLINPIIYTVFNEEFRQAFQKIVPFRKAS
Sequence of Kappa-type opioid receptor (Homo sapiens) (P41145 whole entry): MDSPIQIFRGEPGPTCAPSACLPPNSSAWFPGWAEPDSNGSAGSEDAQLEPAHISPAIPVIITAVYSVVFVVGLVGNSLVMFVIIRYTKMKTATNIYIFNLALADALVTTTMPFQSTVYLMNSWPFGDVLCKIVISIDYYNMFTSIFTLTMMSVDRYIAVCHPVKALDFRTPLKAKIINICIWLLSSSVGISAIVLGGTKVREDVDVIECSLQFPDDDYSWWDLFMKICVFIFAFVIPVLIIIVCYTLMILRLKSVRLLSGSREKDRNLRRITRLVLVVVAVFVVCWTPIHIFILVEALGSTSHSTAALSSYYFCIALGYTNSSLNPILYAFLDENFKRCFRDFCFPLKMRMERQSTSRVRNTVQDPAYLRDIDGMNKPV
Sequence of 5-hydroxytryptamine receptor 6 (Homo sapiens) (P50406 whole entry): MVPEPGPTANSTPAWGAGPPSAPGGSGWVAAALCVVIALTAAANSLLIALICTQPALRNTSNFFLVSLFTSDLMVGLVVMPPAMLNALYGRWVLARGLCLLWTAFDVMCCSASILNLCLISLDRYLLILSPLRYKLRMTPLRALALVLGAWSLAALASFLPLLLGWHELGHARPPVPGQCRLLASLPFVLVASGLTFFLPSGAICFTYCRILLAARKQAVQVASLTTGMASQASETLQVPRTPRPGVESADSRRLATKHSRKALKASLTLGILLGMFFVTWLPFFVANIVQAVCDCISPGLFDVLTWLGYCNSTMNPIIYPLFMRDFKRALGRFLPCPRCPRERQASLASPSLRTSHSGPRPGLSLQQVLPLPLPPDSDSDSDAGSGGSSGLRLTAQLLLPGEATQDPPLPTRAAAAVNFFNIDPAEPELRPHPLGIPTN
Sequence of 5-hydroxytryptamine receptor 2A (Homo sapiens) (P28223 whole entry): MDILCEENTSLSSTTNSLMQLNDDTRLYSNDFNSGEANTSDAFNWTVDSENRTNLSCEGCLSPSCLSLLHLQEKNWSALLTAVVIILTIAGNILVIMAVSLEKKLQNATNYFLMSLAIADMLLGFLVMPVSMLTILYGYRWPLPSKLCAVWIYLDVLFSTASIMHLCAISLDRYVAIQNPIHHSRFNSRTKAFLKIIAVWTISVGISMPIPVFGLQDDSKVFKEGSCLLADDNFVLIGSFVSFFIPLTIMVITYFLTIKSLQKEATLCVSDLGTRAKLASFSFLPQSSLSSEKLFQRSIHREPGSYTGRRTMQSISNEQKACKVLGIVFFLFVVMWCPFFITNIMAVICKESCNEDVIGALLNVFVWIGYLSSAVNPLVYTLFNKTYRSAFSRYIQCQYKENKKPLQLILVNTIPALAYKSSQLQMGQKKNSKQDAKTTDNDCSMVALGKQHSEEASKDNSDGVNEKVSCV
Sequence of 5-hydroxytryptamine receptor 4 (Homo sapiens) (Q13639 whole entry): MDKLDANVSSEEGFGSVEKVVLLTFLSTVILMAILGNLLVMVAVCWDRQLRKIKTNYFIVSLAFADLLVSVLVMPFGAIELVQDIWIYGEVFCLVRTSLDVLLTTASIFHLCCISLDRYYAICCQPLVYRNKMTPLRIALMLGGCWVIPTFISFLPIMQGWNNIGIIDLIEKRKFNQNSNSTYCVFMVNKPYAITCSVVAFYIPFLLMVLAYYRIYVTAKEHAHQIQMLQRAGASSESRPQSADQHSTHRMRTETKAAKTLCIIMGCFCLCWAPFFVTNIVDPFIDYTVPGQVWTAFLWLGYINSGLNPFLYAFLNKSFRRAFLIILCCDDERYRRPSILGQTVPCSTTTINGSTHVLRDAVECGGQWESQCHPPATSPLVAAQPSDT
Sequence of 5-hydroxytryptamine receptor 1B (Homo sapiens) (P28222 whole entry): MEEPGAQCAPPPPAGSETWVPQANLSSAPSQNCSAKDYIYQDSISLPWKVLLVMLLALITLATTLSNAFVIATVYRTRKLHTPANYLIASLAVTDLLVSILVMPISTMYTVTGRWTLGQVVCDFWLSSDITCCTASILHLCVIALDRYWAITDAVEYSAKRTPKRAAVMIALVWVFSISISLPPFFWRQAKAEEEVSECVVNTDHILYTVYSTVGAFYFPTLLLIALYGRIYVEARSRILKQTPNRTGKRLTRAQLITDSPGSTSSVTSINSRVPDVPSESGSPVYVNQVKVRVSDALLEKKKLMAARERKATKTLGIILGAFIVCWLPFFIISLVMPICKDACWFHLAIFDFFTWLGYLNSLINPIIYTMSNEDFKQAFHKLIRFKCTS
Sequence of 5-hydroxytryptamine receptor 7 (Homo sapiens) (P34969 whole entry): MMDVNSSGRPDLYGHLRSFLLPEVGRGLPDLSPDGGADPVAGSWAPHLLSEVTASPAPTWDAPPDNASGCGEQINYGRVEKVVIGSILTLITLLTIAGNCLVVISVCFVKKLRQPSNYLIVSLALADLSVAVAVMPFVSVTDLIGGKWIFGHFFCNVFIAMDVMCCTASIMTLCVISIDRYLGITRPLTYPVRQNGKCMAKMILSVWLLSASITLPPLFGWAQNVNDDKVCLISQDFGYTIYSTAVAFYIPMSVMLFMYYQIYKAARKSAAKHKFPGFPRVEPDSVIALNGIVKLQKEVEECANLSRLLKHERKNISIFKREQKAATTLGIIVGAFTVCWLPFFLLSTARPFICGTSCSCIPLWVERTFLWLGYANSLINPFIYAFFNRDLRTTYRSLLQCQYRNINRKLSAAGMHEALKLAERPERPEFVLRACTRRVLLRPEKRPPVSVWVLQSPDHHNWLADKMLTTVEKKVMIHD
Sequence of 5-hydroxytryptamine receptor 1E (Homo sapiens) (P28566 whole entry): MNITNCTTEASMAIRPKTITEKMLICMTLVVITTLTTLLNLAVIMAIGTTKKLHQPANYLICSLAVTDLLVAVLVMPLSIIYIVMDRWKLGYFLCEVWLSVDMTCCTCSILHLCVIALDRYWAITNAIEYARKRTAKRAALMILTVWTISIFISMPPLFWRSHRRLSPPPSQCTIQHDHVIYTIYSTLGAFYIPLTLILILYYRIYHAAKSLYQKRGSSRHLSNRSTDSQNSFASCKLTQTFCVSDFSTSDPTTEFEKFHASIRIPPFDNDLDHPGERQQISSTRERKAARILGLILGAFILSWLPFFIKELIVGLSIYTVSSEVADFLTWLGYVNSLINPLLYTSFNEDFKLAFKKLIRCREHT
Sequence of 5-hydroxytryptamine receptor 5A (Homo sapiens) (P47898 whole entry): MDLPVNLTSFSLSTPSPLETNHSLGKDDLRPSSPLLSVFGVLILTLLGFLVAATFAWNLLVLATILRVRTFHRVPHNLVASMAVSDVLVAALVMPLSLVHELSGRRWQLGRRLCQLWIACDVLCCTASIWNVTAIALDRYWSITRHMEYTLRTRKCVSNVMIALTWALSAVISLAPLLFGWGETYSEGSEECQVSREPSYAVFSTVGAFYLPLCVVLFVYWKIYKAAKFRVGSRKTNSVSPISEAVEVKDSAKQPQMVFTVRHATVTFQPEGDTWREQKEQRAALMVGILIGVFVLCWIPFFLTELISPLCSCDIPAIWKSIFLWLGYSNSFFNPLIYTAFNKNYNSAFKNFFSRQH

Molecule `NC(=O)c1csc(-c2ccccc2O)n1` has an Activity [1] of 517 nM.
In the case of `NC(=O)C1CSC(c2ccccc2O)=N1` (stereo not drawn), the Activity [1] is reported as 678 nM, the Activity [2] is reported as “Active” and the Activity [3] is reported as 3.71 µM.
In the case of `OC[C@@H]1CSC(c2ccccc2O)=N1`, the Activity [2] is reported as “Active”.
With `C[C@@H]1SC(c2ccccc2O)=N[C@@H]1CO` the Activity [4] was “inactive”, the Activity [5] was “inactive” and the Activity [6] was “inactive”. For the same molecule, the Ratio Ki (Homo sapiens [7]) was 20, the Activity [8] was “inactive” and the Activity [9] was “inactive”. The Activity [10] was “inactive”, the Activity [11] was “inactive” and the Ratio Ki (Homo sapiens [12]) was 20. The Activity [13] was “inactive”, the Ratio Ki (Homo sapiens [14]) was 20 and the Activity [15] was “inactive”. For the same molecule, the Activity [16] was “inactive”, the Ratio Ki (Homo sapiens [17]) was 20 and the Ratio Ki (Homo sapiens [18]) was 20. It also gave a Ratio Ki (Homo sapiens [19]) of 20, a Ratio Ki (Homo sapiens [20]) of 20 and a Ratio Ki (Homo sapiens [21]) of 20. For the same molecule, the Activity [22] was “inactive”, the Activity [2] was “inactive” and the Ratio Ki (Homo sapiens [23]) was 20. It also gave a Ratio Ki (Homo sapiens [24]) of 20 and a Ratio Ki (Homo sapiens [25]) of 20.
